# Screens from PubChem BioAssay.
# RAD54 inh: RAD54 (human) branch migration inhibition | Q92698 | RAD54 Holliday junction branch migration, FAM/BHQ fluorescence | inhibition, % at 10.4 µM | 0.14% of 360,000 active;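 active means mean normalized replicate activity at least 40 and at least half of replicates scoring 40 or more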;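 further: 0% = median of neutral control wells and 100% = median of positive control wells; inhibitors cause a drop in the FAM fluorescence signal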
# Target sequence (Q92698 whole entry, looked up): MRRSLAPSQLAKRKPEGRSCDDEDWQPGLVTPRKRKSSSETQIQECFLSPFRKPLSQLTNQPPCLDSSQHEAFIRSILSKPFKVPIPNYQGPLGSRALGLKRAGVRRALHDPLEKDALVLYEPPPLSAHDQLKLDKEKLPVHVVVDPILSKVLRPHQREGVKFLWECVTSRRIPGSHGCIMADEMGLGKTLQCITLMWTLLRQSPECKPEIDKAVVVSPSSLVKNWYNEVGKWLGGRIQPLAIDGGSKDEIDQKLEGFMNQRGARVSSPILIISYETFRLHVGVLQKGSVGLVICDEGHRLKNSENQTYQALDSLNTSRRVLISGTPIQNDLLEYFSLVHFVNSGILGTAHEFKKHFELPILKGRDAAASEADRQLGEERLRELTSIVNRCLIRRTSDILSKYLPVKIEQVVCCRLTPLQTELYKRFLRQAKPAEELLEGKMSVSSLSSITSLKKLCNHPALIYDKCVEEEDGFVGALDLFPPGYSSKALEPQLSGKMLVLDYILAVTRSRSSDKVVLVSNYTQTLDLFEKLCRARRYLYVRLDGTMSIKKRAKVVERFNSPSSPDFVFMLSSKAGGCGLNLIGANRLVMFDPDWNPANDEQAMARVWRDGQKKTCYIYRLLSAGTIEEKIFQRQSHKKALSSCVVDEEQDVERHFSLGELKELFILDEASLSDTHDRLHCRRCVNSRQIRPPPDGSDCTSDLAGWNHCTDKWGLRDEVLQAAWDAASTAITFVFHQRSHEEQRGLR
# rRNA inh HTS: selective bacterial rRNA inhibition in E. coli | GFP signal change (wild-type ribosome), % (concentration not given with the values) | AID 720706 | 1.6% of 350,000 active | E. coli WT GFP vs humanized-ribosome RFP mutants, fluorescence, 24 h; active compounds read low; DMSO median 0, no signal -100;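 active means significant combined selectivity score with lowered wild-type GFP, culture density cut under 30%, mutant RFP and density less affected; inactive means any of these conditions unmet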
# PglD DTNB: PglD (C. jejuni) enzyme inhibition. AID 602405. purified PglD enzyme, DTNB colorimetric CoA detection. inhibition, % at 12.5 µM. 0.098% of 360,000 active; in the data active means inhibition above about 16%, passing the limit was not always enough
# Cneo AK release: Cryptococcus neoformans lysis via adenylate kinase release. C. neoformans lysis, adenylate kinase release luminescence, 4 h; normalised: neutral wells 0, clomiphene wells 100. lysis activity, % at 15 µM. 0.2% of 360,000 active;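 active means mean lysis activity across replicates of at least 80%, whatever share of replicates individually reach that level; inactive means mean lysis activity below 80%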
#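 Material – log-phase Cryptococcus neoformans yeast cells · Input – 5 × 10^6 yeast cells/mL · Medium – fresh YPD growth medium · Doses – single compound concentration per well · Timing – static 4 h at 37 °C with compound, 1 h detection · Detection – adenylate kinase release luminescence · Read-out – signal increase indicating cell lysis · Control set – Clomiphene as positive lysis control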
# RAD52 anneal inh: RAD52 (human) annealing inhibition. P43351. 0.46% of 360,000 active. inhibition, % at 18.7 µM. recombinant RAD52 DNA annealing, FRET fluorescence;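 active means every replicate showing at least 50% inhibition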
# An asterisk follows results filed as active; nt = no result shown. An excerpt weighted towards active compounds, which were near 1.9% of everything screened.
SMILES,RAD54 inh,rRNA inh HTS,PglD DTNB,Cneo AK release,RAD52 anneal inh
CC=Cc1ccc2n(c1=O)C[C@H]1[C@H](CO)[C@@H](C(=O)N3CCc4ccccc4C3)N(C(=O)C3CC3)[C@@H]21 (mixture of isomers),-5,2,3,90*,-6
Cc1cccc(N2C(=O)C(O)=C(C(=O)c3cccs3)C2c2ccc(C(C)C)cc2)n1 (stereo not given),nt,-23*,nt,nt,-18
COc1cccc(-c2nc(NC(C)(C)C)c3ccccc3n2)c1O,8,nt,-4,2,nt
CN(C)C(=O)c1cccc(-c2ccccc2[C@H]2[C@H](C#N)N(C(=O)C3CCC3)[C@H]2CO)c1,nt,3,nt,nt,62*
COc1ccc(Nc2nc(C(=O)NCc3ccco3)cs2)cc1,-1,-44*,1,-24,-19
CC1(C(=O)NS(=O)(=O)c2ccc(F)cc2F)CCN1C(=O)C1(c2ccc(Cl)cc2)CCC1 (stereo not given),-7,-12,2,0,-21
O=C(NN=Cc1cc(Br)c(O)c(Br)c1)c1ccccc1NS(=O)(=O)c1cccs1,-7,-25*,6,-4,-9
O=C(Cc1ccccn1)N[C@H]1CC[C@H](CCn2cc(-c3cccnc3)nn2)O[C@@H]1CO,-8,1,-1,-3,-24
CCOC(=O)NCc1ccc2[nH]c(C)cc2c1,-8,2,-5,136*,-12
Cc1nc(Nc2ccc(S(N)(=O)=O)cc2)sc1C(=O)Nc1ccccc1,nt,-35*,nt,nt,-7
O=C(N/N=C/c1ccccc1C(=O)O)c1cccc(S(=O)(=O)Nc2cc(Cl)ccc2Cl)c1,-15,-19*,-2,-4,-22
C[C@@H]1CN([C@H](C)CO)C(=O)c2cc(NS(=O)(=O)c3ccccc3)ccc2O[C@H]1CN(C)C(=O)NC1CCCCC1,10,1,0,96*,5
C[C@H]1CN([C@@H](C)CO)C(=O)Cc2cc(NC(=O)C3CCCCC3)ccc2O[C@H]1CN(C)C(=O)Nc1cccc2ccccc12,12,-2,5,1,4
CCN(c1ccc(OC)cc1)S(=O)(=O)c1cc(-c2cc(C)no2)ccc1OC,-5,-31*,-3,-4,-20
Cc1ccc(S(=O)(=O)N2CC[C@@H]3[C@H](CO)Nc4ccc(-c5ccccc5F)cc4[C@@H]32)cc1,7,0,3,90*,4
CN(CC(=O)Nc1ccccc1Cl)C(=O)c1cccc(S(=O)(=O)N2CCN(c3ccc(F)cc3)CC2)c1,8,-25*,-1,-1,-11
Cc1cc(C(=O)COc2ccc(Cl)cc2Br)c(C)n1C,nt,-45*,nt,nt,-30
CC(C)NC(=O)NCC[C@H]1CC[C@@H](NS(=O)(=O)c2ccccc2)[C@@H](CO)O1,nt,2,nt,nt,-4
CCN(CC(=O)Nc1ccccc1OC)CC(=O)Nc1ccccc1-c1ccccc1,nt,-32*,nt,nt,-16
CCOC(=O)c1sc(NC(=O)CSC(=S)N2CCN(C)CC2)nc1C,2,-25*,-2,2,-22
COc1cccc(-c2nc3ccccc3c(=O)o2)c1,-4,nt,nt,-1,nt
COc1ccc2[nH]c(=O)c(CN(CCO)S(=O)(=O)c3ccc(C)cc3)cc2c1,nt,-24*,nt,nt,-8
Clc1cccc(-c2nc(NCCCN3CCOCC3)c3ccccc3n2)c1,17,-60,4,-1,0
Cc1ccc(CCC(=O)Nc2ccc(Cl)cc2)o1,1,-3,-3,-2,0
C=CCn1c(SCC(=O)NC23CC4CC(CC(C4)C2)C3)nc2cc(C(=O)O)ccc2c1=O,nt,-23*,nt,nt,-12
SMILES,RAD54 inh,rRNA inh HTS,PglD DTNB,Cneo AK release,RAD52 anneal inh
CN(C)C(=O)C[C@H]1CC[C@@H]2[C@H](COC[C@H](O)CN2S(=O)(=O)c2ccccc2)O1,-1,2,0,2,-2
C[C@H](CO)N1C[C@H](C)[C@H](CN(C)S(=O)(=O)c2ccc(Cl)cc2)Oc2ccc(N(C)C)cc2C1=O,10,-3,13,1,7
Cc1cc(C)n2cc(CSc3ccc(Cl)cc3)nc2n1,-1,-25*,2,0,0
Cc1ccc(S(=O)(=O)N2CC[C@@H]3[C@@H](CO)N(C)c4ccc(-c5ccc(C#N)cc5)cc4[C@@H]32)cc1,5,0,-1,-4,-10
C[C@H](CO)N1C[C@H](C)[C@@H](CN(C)Cc2cccc(C(=O)O)c2)Oc2ncc(C#CCN(C)C)cc2C1=O,-3,7,0,-1,-20
COc1ccccc1-c1ccc([C@@H]2[C@@H]3CN(S(=O)(=O)c4ccc(-c5ccccc5)cc4)C[C@H]2N3)cc1,nt,-56,nt,nt,88*
O=C(Nc1ccc(S(=O)(=O)N2CCOCC2)cc1)c1cc(-c2cc(Cl)ccc2O)n[nH]1,nt,-38*,nt,nt,-3
C[C@@H]1CN([C@@H](C)CO)S(=O)(=O)c2ccc(C#CC3(O)CCCC3)cc2O[C@H]1CN(C)C(=O)c1ccccc1,2,-2,-2,-1,7
COc1cc(NC(=S)Nc2ncccc2C)cc(OC)c1OC,-2,-21*,5,0,-13
O=C(N/N=C/c1ccccc1O)C1SCCCS1,nt,-14*,nt,nt,-11
C[C@@H]1CN([C@@H](C)CO)S(=O)(=O)c2ccc(C#Cc3ccccc3)cc2O[C@@H]1CN(C)C(=O)CN(C)C,-3,7,0,12,51*
COc1ccc(C#Cc2ccc3c(c2)[C@@H]2[C@@H](CCN2C(=O)c2ccncc2)[C@@H](CO)N3)cc1,-11,-5,-3,11,nt
COc1ccc(Cl)cc1NC(=O)CN(C)C(=O)c1sc2ccccc2c1Cl,-2,-1,-4,1,14
CN1CCN(C(=O)C[C@@H]2CC[C@@H]3[C@H](COC[C@@H](O)CN3C(=O)Cc3ccccc3)O2)CC1,1,0,0,0,3
COc1cc(NC(=O)c2ccc([N+](=O)[O-])o2)ccc1NC(=O)c1ccco1,-6,-22*,-2,-7,-12
O=C(C[C@H]1CC[C@H]2[C@@H](COC[C@@H](O)CN2C(=O)c2cnccn2)O1)NCc1ccc(Oc2ccccc2)cc1,5,1,-1,0,-2
COc1ccc(NC(=O)N(C)C[C@H]2OCCCC[C@H](C)Oc3ccc(N(C)C)cc3C(=O)N([C@H](C)CO)C[C@@H]2C)cc1,1,-1,-1,1,-20
O=C(Nc1cccc(S(=O)(=O)N2CCCCC2)c1)c1ccc([N+](=O)[O-])o1,1,-28*,-7,6,-9
O=C(C[C@@H]1CC[C@H](NC(=O)Nc2ccc3c(c2)OCO3)[C@@H](CO)O1)NCCCN1CCOCC1,7,0,0,0,-6
C[C@H](CO)N1C[C@H](C)[C@@H](CN(C)C(=O)NC2CCCCC2)Oc2c(NC(=O)NC3CCCCC3)cccc2C1=O,-3,0,4,-1,5
C/C=C/c1ccc2c(c1)O[C@H](CN(C)Cc1ccc(F)cc1)[C@@H](C)CN([C@@H](C)CO)S2(=O)=O,-12,-25,3,8,-2
CCOc1ccccc1OCCCC(=O)N1CCN(S(=O)(=O)c2cc(F)ccc2F)CC1,9,-20*,-6,4,-20
O=C(Nc1cccc(-c2nc3ccccc3c(=O)o2)c1)c1ccccc1,nt,-20*,nt,nt,-14
O=C(Nc1cccc(F)c1)N1C[C@@H]2N[C@H](C1)C2c1ccc(-c2cncnc2)cc1 (stereo not given in full),nt,4,nt,nt,nt
COc1ccc(NC(=O)N2CCCCN3[C@H](CO)[C@H](c4ccc(-c5ccccc5F)cc4)[C@H]3C2)cc1,22,-54,-2,9,57*
